Bioassay records (PubChem)
This is a sample that favours compounds with a hit; in the whole collection about 1.9% have one here.
Neddyl block: cullin neddylation inhibition | TR-FRET cullin neddylation, biochemical | P61081+Q13564 | inhibition, % at 25 µM | hit rate 0.58% among 360,000 | AID 651699; in the data active = inhibition above about 36%
SR-BI uptake up: activators of SR-BI mediated HDL lipid uptake. AID 504775. CHO ldlA[mSR-BI] cells, DiI-HDL uptake fluorescence, 3 h; 100 = double the neutral-control signal. activation, % at 12.5 µM. hit rate 0.096% among 320,000;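 active = mean replicate activation of at least 60% and every replicate at or above 60%; inconclusive = mean or all-replicate condition met, but not both; inactive = mean below 60% and not all replicates reaching 60%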;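 also: 0% = median plate neutral-control signal and 100% = twice that signal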
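Material: SR-BI-overexpressing, LDLR-lacking CHO cells; schedule: compound exposure 3 h, 37 °C; reagent: DiI-labelled HDL at 10 µg/mL final; technique: bottom-read fluorescence, 550/595 nm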
UBC13 polyUb: human UBC13 polyubiquitination inhibition; hit rate 0.47% among 330,000; AID 485273; P61088; inhibition, % at 20 µM; UBC13 polyubiquitin chain formation, TR-FRET; in the data active = inhibition above about 45%, passing the limit was not always enough; inconclusive = no clear call, values can overlap the other calls
Target sequence (P61088 whole entry, looked up): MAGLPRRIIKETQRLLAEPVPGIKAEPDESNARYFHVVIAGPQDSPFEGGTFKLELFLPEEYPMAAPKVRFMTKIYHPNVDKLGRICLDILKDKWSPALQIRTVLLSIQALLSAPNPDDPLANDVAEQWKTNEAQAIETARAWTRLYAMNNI
SR-BI DiI inh: mouse SR-BI HDL lipid transfer inhibition; ldlA[mSR-BI] CHO cells, DiI-HDL uptake fluorescence, 3 h; inhibition, % at 12.5 µM; hit rate 0.96% among 320,000; AID 488896;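 active = mean replicate inhibition of at least 70% and a set share of replicates each scoring 70 or more; inconclusive = meets just one of the two criteria; inactive = fails both criteria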;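 also: 0% = median of neutral control wells and 100% = median of positive control wells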
Casp3 UBC13 ctr: counter-screen for UBC13 inhibitors: human caspase-3 inhibition. shares compounds with UBC13 polyUb. Recombinant caspase-3, Caspase-Glo 3/7 luminescence, 60 min. inhibition, % at 20 µM. hit rate 4% among 1,400;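 active = mean inhibition across replicates above about 26%, limit read from the data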;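 also: plate controls were DMSO with caspase-3 for no effect and DMSO wells lacking enzyme for full effect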
Target sequence (P42574 whole entry, looked up): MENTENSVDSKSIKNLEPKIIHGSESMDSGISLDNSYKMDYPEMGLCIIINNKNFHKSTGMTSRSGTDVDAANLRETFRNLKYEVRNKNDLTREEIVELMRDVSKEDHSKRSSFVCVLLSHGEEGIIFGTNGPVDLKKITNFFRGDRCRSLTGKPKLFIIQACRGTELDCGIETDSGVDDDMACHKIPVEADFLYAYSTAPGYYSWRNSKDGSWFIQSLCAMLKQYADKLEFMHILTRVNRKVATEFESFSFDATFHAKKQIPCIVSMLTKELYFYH
UBC13 confirm: human UBC13 polyubiquitin inhibition, confirmed; shares compounds with UBC13 polyUb; UBC13 polyubiquitination, TR-FRET, biochemical; AID 488859; hit rate 68% among 1,400; inhibition, % at 10 µM; in the data active = inhibition above about 45%; inconclusive = no clear call, values can overlap the other calls
The depositor's hits bear a star; ? = inconclusive; / = not tested or not shown.

SMILES	Neddyl block	SR-BI uptake up	UBC13 polyUb	SR-BI DiI inh	Casp3 UBC13 ctr	UBC13 confirm
CC(=O)NC(c1cccs1)c1cc(Cl)c2ccccc2c1O (stereo not given)	/	-22.8	71.2*	22.8	-1.6	57.9*
CCCCCCCCCCOC(=O)Cn1c(COc2ccc(Cl)cc2)[n+](C)c2ccccc21	-7.6	-4.9	99.8*	4.9	-1.0	89.3*
CCc1nn2c(N3CCOCC3)cc(C)nc2c1-c1ccc(F)cc1	-173.7	-1.8	20.4	1.8	/	/
O=c1oc2ccccc2cc1-c1nc2ccccc2o1	21.3	13.0	33.4	-13.0	/	/
COc1ccc(C(=O)NC(=S)Nc2ccccc2N2CCOCC2)cc1Br	-4.8	-54.8	-4.3	54.8	/	/
C#CCOCCOCCOCCNc1nc(N2CCN(C(=O)CCCCCCCCCCNC(=O)Cn3cc(C[C@@H](C)O)nn3)CC2)nc(N2CCN(C(=O)CCCCCCCCCCNC(=O)[C@@H](CCC(=O)O)n3cc(CCCCCN)nn3)CC2)n1	-25.9	9.5	66.3*	-9.5	-5.1	50.9*
CC1CCN(c2c(NCc3ccc(C(=O)N4CCN(C5CCCCC5)CC4)cc3)c(=O)c2=O)CC1	2.4	11.3	68.6*	-11.3	-1.3	57.9*
Cc1ccc(C(C)C)c(OCC(=O)NC2CCN(C)CC2)c1	0.7	/	0.4	-26.9	/	/
N#C/C(=C/c1cn(-c2ccccc2)nc1-c1cccc(OCc2ccccc2)c1)C(=O)NCCCn1ccnc1	22.6	84.4*	48.1*	-84.3	-1.2	55.6*
Oc1ccc2ccccc2c1CNc1ccccn1	2.4	-7.4	56.3*	7.4	-1.9	48.6*
CCOc1ccc(-c2nc(S(=O)(=O)c3ccccc3)c(NC)o2)cc1	-60.5	4.6	46.7*	-4.6	-0.2	33.1
Cc1ccc(NC(=O)[C@@H]2O[C@H](CO)[C@@H](O)[C@H]2O)cc1C(F)(F)F	0.6	/	/	/	/	/
OC(c1cccc(Cl)c1)c1ncc(-c2ccc(Oc3ccccc3)cc2)[nH]1 (stereo not given)	9.6	/	/	/	/	/
Nc1nc(Cl)nc2ccc(Br)cc12	-227.5	6.5	49.4*	-6.5	-2.7	?
COCCNC(=O)C1(C)CCCN(Cc2cc(-c3ccccc3)on2)C1 (stereo not given)	-1.9	/	/	/	/	/
CC1=C(C(=O)N2CCOCC2)CC(CC(=O)NCC2CCCCC2)C(=O)N1Cc1ccc(C(C)(C)C)cc1 (stereo not given)	-3.8	/	/	/	/	/
CCC(C)(C)NC(=O)C(c1ccc(C)o1)N(Cc1ccc2c(c1)OCO2)C(=O)c1snc(C(N)=O)c1N (stereo not given)	24.2	/	77.6*	/	-3.3	86.5*
CCOC(=O)C1CCCN(C(=O)c2cccc(C(F)(F)F)c2)CC1 (stereo not given)	-14.9	/	/	/	/	/
O=C(NC1CCCCC1)C(c1ccc(C(F)(F)F)cc1)n1c(=O)c(-c2ccco2)nc2ccccc21 (stereo not given)	19.3	/	/	/	/	/
CCC(=O)NC(=S)NNC(=O)c1ccc(NC(=O)c2ccccc2)cc1	0.2	-24.2	70.7*	24.2	12.5	91.2*
Cc1ccc(NC(=O)C2CCN(S(=O)(=O)c3ccc4c(c3)NC(=O)CO4)CC2)cc1	-10.3	-17.9	-0.9	17.9	/	/
COc1cc2c3nnc(-c4ccc(F)cc4)c-3cn(Cc3ccc(C)cc3)c2cc1OC	38.3*	7.4	48.7*	-7.4	2.1	16.3
O=C(Nc1ccc2c(c1)C(=O)NC2=O)c1ccccc1	/	-4.0	8.6	4.0	/	/
CCCCS(=O)(=O)N1CCCC(C(=O)Nc2ccc3c(c2)CCC3)C1 (stereo not given)	7.7	-20.3	-0.4	20.3	/	/
C/C=C(\C)C(=O)NCCN1C2=NC[C@@H](Cc3ccccc3)N2C[C@@H]1Cc1ccc(OC)cc1	-19.6	-7.0	31.0	7.0	/	/
SMILES	Neddyl block	SR-BI uptake up	UBC13 polyUb	SR-BI DiI inh	Casp3 UBC13 ctr	UBC13 confirm
CCc1ccc2nc(N(CCCN(C)C)C(=O)c3ccc(S(=O)(=O)N4CCc5ccccc5C4)cc3)sc2c1	14.5	7.1	87.4*	-7.1	-0.9	113.6*
O=C(CSc1nnc(NC(=O)C2CC2)s1)NCc1ccccc1	0.1	16.7	5.4	-16.7	/	/
O=C(NC1CCCCC1)c1nn2c(C(F)(F)F)cc(-c3ccco3)nc2c1Br	8.4	48.5	-15.9	-48.5	/	/
Cn1c(=O)c2[nH]c(C3CC3)nc2n(C)c1=O	-2.9	1.6	/	-1.6	/	/
CC(C)C[C@@H]1CN=C(N)N1C[C@@H]1CCCN1C[C@H](C)N1C[C@@H](Cc2ccccc2)N(CCc2ccc(Cl)c(Cl)c2)C1=N	-8.3	7.0	75.5*	-7.0	3.2	71.1*
CCN1CCN(Cc2ccc(NC(=O)c3cc(NC(=O)c4ccc5n[nH]nc5c4)cc(OC)c3)cc2C(F)(F)F)CC1	1.0	-11.2	12.6	11.2	/	/
COc1ccc(S(=O)(=O)N2CCN(c3ccc4nnc(-c5ccc(F)cc5)n4n3)CC2)cc1	-52.2	-2.5	45.5*	2.5	2.6	30.1
CC(C)=CCc1c2c(c3occ(-c4ccc(O)cc4)c(=O)c3c1O)C=CC(C)(C)O2	2.8	-33.5	15.8	33.5	/	/
COc1ccc(NC(=O)c2nc[nH]c2C(=O)NCc2ccccc2)cc1	2.4	19.1	60.0*	-19.1	8.2	7.9
CCOc1ccc(NC(=S)N=Nc2c(O)[nH]c3ccccc23)cc1	-26.1	-18.1	61.1*	18.1	3.4	76.7*
Cn1c(=O)cc(SCC(=O)N2CCN(C3CCCCC3)CC2)c2ccccc21	-1.6	-8.2	66.2*	8.2	-1.9	?
CN1CCCC(CC2c3ccccc3Sc3ccccc32)C1 (stereo not given)	-13.9	14.3	46.3*	-14.3	-0.5	27.0
CC(=O)NC(c1ccccc1)c1nc(-c2cncnc2)cs1 (stereo not given)	-11.9	/	/	/	/	/
O=C(Nc1ccc(C2=NCCN2)cc1)c1ccc(C(=O)Nc2ccc(C3=NCCN3)cc2)c(Cl)c1	17.8	-17.0	103.9*	17.0	-0.4	117.9*
CC(C(=O)Nc1ccc(O)cc1C(=O)O)N1C(=O)/C(=C\c2cccs2)SC1=S (stereo not given)	-16.1	20.8	-14.5	-20.8	/	/
O=c1c2cc(N3CCOCC3)ccc2[nH]c(=S)n1Cc1ccccn1	/	-1.5	4.4	1.5	/	/
COc1ccnc2c1c(=O)n(Cc1ccc(Cl)cc1)c(=O)n2C	-174.9	0.0	71.2*	0.0	0.3	?
COc1ccc2nc(C)cc(N/N=C/c3ccc(F)cc3)c2c1	20.0	-14.8	97.0*	14.8	-0.7	113.4*
